Calls of active or inactive are those of the source. No cut-off for these calls is given here.
Columns and labels:
HeLa [1] = experiment: Induction of apoptosis in human HeLa cells assessed as chromatin condensation after 24 hrs by AO/EB staining-based fluorescent microscopic analysis; assay type: functional, cell-based
Outline: (§1)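 HeLa monolayers were grown in 24-well plates and exposed for 24 h at 0, 5, 10, 20 and 40 µM. Cells were stained 10 min with AO/EB dye mix (100 µg/mL each) and washed with PBS. Morphology was then viewed by fluorescence microscopy: chromatin condensation, nuclear fragmentation, and membrane integrity.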

HeLa [2] = experiment: Antiproliferative activity against human HeLa cells after 44 hrs by MTT assay; assay type: functional, cell-based
Outline: (§2)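 HeLa, A549, SGC-7901 and MCF-7 cells seeded at 5 × 10^4 per well in DMEM at 37 °C, 5% CO2, incubated overnight. Cells were then treated at […], with 0.5% DMSO as control. MTT added for 4 h at 37 °C, formazan dissolved in DMSO, absorbance read at 570 nm. Inhibition % = (1 − Atreatment/Acontrol) × 100. Triplicate wells, each experiment repeated at least three times.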

HeLa [3] = experiment: Induction of apoptosis in human HeLa cells assessed as nuclear fragmentation after 24 hrs by AO/EB staining-based fluorescent microscopic analysis; assay type: functional, cell-based; outline: as §1
A549 = experiment: Antiproliferative activity against human A549 cells after 44 hrs by MTT assay; assay type: functional, cell-based; conditions: for IC50: A549, 44 h; outline: as §2
SGC-7901 = experiment: (§3) Antiproliferative activity against human SGC7901 cells after 44 hrs by MTT assay; assay type: functional, cell-based; outline: as §2
[4] = as §3; assay type: functional, cell-based; conditions: SGC-7901, 44 h; outline: as §2
MCF7 = experiment: Antiproliferative activity against human MCF7 cells after 44 hrs by MTT assay; assay type: functional, cell-based; conditions: for IC50: MCF7, 44 h; outline: as §2
HeLa [5] = experiment: Induction of apoptosis in human HeLa cells assessed as late apoptotic cells at 10 uM after 24 hrs by annexin V-FITC/propidium iodide staining-based flow cytometric analysis (reference value: 0.36%); assay type: functional
Outline: (§4)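 HeLa cells were seeded at 3 × 10^5 per well in DMEM at 37 °C, 5% CO2, and treated with 0, 10, 20 or 40 µM for 24 h. Cells were trypsinized, washed in cold PBS, resuspended in binding buffer, and stained with Annexin V-FITC plus PI for 20 min in the dark. Flow cytometry quadrants defined early (Annexin+/PI−) and late (Annexin+/PI+) apoptotic cells.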

Homo sapiens [6] = organism: Homo sapiens; experiment: Binding affinity to HT6 G-quadruplex DNA at 0.5 to 1 compound to DNA ratio by NMR spectroscopic analysis
Outline: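 1H NMR at 25 °C on d(TTAGGG) 0.2 mM in 90% H2O/10% D2O with 150 mM KCl and 25 mM potassium phosphate, pH 7.0. Compound/quadruplex ratios were 0, 0.5 and 1. Watergate water suppression was used, and imino proton signals were monitored. Oligonucleotide was HPLC-purified.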

Calf thymus DNA [7] = experiment: Binding affinity to calf thymus DNA at 5 uM by fluorescence emission spectroscopic analysis; assay type: nucleic-acid assay; conditions: Bos taurus
Homo sapiens [8] = organism: Homo sapiens; experiment: Binding affinity to HTG21 G-quadruplex DNA assessed as hypochromicity by electronic absorption spectroscopic analysis
Outline: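 Absorption titration with ligand fixed at […] and HTG21 added at […], in Tris–HCl 10 mM, pH 7.4, containing KCl or NaCl. HTG21 was annealed at 95 °C for 5 min, cooled slowly, and held at 4 °C overnight. Absorbance decrease was followed. Binding constant was taken from a plot of [DNA]/(εa−εf) versus [DNA].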

Homo sapiens [9] = organism: Homo sapiens; experiment: Stabilization of HTG21 G-quadruplex DNA at 2.5 to 15 uM by PCR-stop assay
Outline: (§5)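 PCR-stop on forward primer HTG21 or mutant HTG21mu with reverse primer RevHTG21, each primer 0.4 µM. Mixes contained 0.2 mM dNTP and 1.5 U Taq in 1× Thermopol buffer (20 mM Tris–HCl, 10 mM KCl, 10 mM (NH4)2SO4, 2 mM MgSO4, 0.1% Triton X-100, pH 8.8). Ligand was tested at 0–15 µM. Products were resolved by electrophoresis and imaged under UV.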

Homo sapiens [10] = organism: Homo sapiens; experiment: Binding affinity to HTG21 G-quadruplex DNA assessed as transition temperature using Na+ buffer at 1:1 compound to DNA ratio by CD spectrometric analysis (reference value: 55.1 degC)
Outline: (§6)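 CD melting of HTG21 at 5 µM with ligand at 5 µM (1:1). Buffer was Tris–HCl 10 mM, pH 7.4, containing KCl or NaCl. Signal was monitored at 295 nm and curves were normalized to obtain the melting temperature. HTG21 was pre-annealed at 95 °C for 5 min, cooled slowly, and held at 4 °C overnight.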

Homo sapiens [11] = organism: Homo sapiens; experiment: Binding affinity to HTG21 G-quadruplex DNA assessed as transition temperature using K+ buffer at 1:1 compound to DNA ratio by CD spectrometric analysis (reference value: 64.6 degC); outline: as §6
Calf thymus DNA [12] = experiment: Binding affinity to calf thymus DNA assessed as hypochromicity by electronic absorption spectroscopic analysis; assay type: nucleic-acid assay; conditions: Bos taurus
HeLa [13] = experiment: Induction of apoptosis in human HeLa cells assessed as early apoptotic cells at 40 uM after 24 hrs by annexin V-FITC/propidium iodide staining-based flow cytometric analysis (reference value: 0.11%); assay type: functional; outline: as §4
HeLa [14] = experiment: Induction of apoptosis in human HeLa cells assessed as early apoptotic cells at 10 uM after 24 hrs by annexin V-FITC/propidium iodide staining-based flow cytometric analysis (reference value: 0.11%); assay type: functional; outline: as §4
HeLa [15] = experiment: Induction of apoptosis in human HeLa cells assessed as late apoptotic cells at 40 uM after 24 hrs by annexin V-FITC/propidium iodide staining-based flow cytometric analysis (reference value: 0.36%); assay type: functional; outline: as §4
HeLa [16] = experiment: Induction of apoptosis in human HeLa cells assessed as early apoptotic cells at 20 uM after 24 hrs by annexin V-FITC/propidium iodide staining-based flow cytometric analysis (reference value: 0.11%); assay type: functional; outline: as §4
Homo sapiens [17] = organism: Homo sapiens; experiment: Stabilization of HTG21mu G-quadruplex DNA at 15 uM by PCR-stop assay; outline: as §5
Homo sapiens [18] = organism: Homo sapiens; experiment: Binding affinity to HTG21 G-quadruplex DNA at 5 uM by fluorescence emission spectroscopic analysis
Outline: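 Fluorescence emission titration with ligand fixed at […] and annealed HTG21 varied up to […]. Buffer was Tris–HCl 10 mM, pH 7.4, containing KCl or NaCl. Quenching was plotted as F0/F versus [HTG21]/[compound] and fitted.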

HeLa [19] = experiment: Induction of apoptosis in human HeLa cells assessed as late apoptotic cells at 20 uM after 24 hrs by annexin V-FITC/propidium iodide staining-based flow cytometric analysis (reference value: 0.36%); assay type: functional; outline: as §4
HeLa [20] = experiment: Induction of apoptosis in human HeLa cells assessed as increase in apoptotic ratio after 24 hrs by annexin V-FITC/propidium iodide staining-based flow cytometric analysis; assay type: functional, cell-based; outline: as §4

Structure (SMILES)	Activity (HeLa [1])	Activity (HeLa [2])	IC50 (HeLa [2])	Activity (HeLa [3])	Activity (A549)	IC50 (A549)	Activity (SGC-7901)	IC50 [4]	Activity (MCF7)	IC50 (MCF7)	other results
CCN(CC)CC(=O)Nc1ccc2oc3ccc(NC(=O)CN(CC)CC)cc3c(=O)c2c1	Dose-dependent effect	Dose-dependent effect	20.4 µM	Dose-dependent effect	Dose-dependent effect	19.9 µM	Dose-dependent effect	32.2 µM	Dose-dependent effect	26.6 µM	
CN(C)CC(=O)Nc1ccc2oc3ccc(NC(=O)CN(C)C)cc3c(=O)c2c1	Dose-dependent effect	Dose-dependent effect	13.2 µM	Dose-dependent effect	Dose-dependent effect	18.7 µM	Dose-dependent effect	17.3 µM	Dose-dependent effect	23 µM	Activity (HeLa [5]): 9.45%; Activity (Homo sapiens [6]): Active; Activity (Calf thymus DNA [7]): inactive; Kb (Homo sapiens [8]): 2.89 ×10⁴ /M; Activity (Homo sapiens [9]): Active; T (Homo sapiens [10]): 60.8 °C; T (Homo sapiens [11]): 70.3 °C; Kb (Calf thymus DNA [12]): 0.46 ×10⁴ /M; Activity (HeLa [13]): 32.07%; Activity (HeLa [14]): 12.36%; Activity (HeLa [15]): 60.78%; Activity (HeLa [16]): 22.69%; Activity (Homo sapiens [17]): inactive; Activity (Homo sapiens [18]): Active; Activity (HeLa [19]): 18.24%; Activity (HeLa [20]): Dose-dependent effect
O=C(CN1CCCCC1)Nc1ccc2oc3ccc(NC(=O)CN4CCCCC4)cc3c(=O)c2c1	Dose-dependent effect	Dose-dependent effect	> 100 µM	Dose-dependent effect	Dose-dependent effect	> 100 µM	Dose-dependent effect	86.7 µM	Dose-dependent effect	83.9 µM	
O=C(CN1CCCC1)Nc1ccc2oc3ccc(NC(=O)CN4CCCC4)cc3c(=O)c2c1	Dose-dependent effect	Dose-dependent effect	48.2 µM	Dose-dependent effect	Dose-dependent effect	21.5 µM	Dose-dependent effect	35.9 µM	Dose-dependent effect	34.9 µM	
O=C(CN1CCOCC1)Nc1ccc2oc3ccc(NC(=O)CN4CCOCC4)cc3c(=O)c2c1	Dose-dependent effect	Dose-dependent effect	> 100 µM	Dose-dependent effect	Dose-dependent effect	80.5 µM	Dose-dependent effect	84.9 µM	Dose-dependent effect	> 100 µM	

Source: ChEMBL document CHEMBL3745598, “Synthesis and biological evaluation of disubstituted amidoxanthones as potential telomeric G-quadruplex DNA-binding and apoptosis-inducing agents” (Bioorg Med Chem, 2016)
